In ChEMBL document CHEMBL3997850 (ACS Med Chem Lett, 2017):

Assays:
Cytochrome P450 3A4 = Cytochrome P450 3A4 (Homo sapiens, UniProt P08684); assay: Inhibition of recombinant human CYP3A4 assessed as decrease in hydroxylation of 7-benzyloxy-4-trifluoromethyl-coumarin by fluorescence assay; format: ADME; settings: recombinant enzyme
Procedure, shortened: (§1)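 Recombinant human CYP1A2 or CYP3A4 with 7-benzyloxy-4-trifluoromethyl-coumarin at Km concentration; hydroxylation read by fluorescence. Inhibitor tested at 0–25 µM.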

Mus musculus [1] = assay: Toxicity in mouse assessed as change in body weight up to 2000 mg/kg/day after 28 days; format: organism-based; settings: in vivo, 672 h
[2] = Volume of distribution at steady state in cynomolgus monkey at 4 mg/kg, iv or 10 mg/kg, po by LC/MS/MS analysis; format: ADME, organism-based, Macaca fascicularis; settings: in vivo, read-out: Vdss
Procedure, shortened: (§2)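 Male cynomolgus monkeys given 4 mg/kg IV (5% DMAC, 40% propylene glycol in saline) or 10 mg/kg orally (0.5% methylcellulose). EDTA plasma collected pre-dose through 24 h. Acetonitrile protein precipitation, then LC/MS/MS quantification, linear 2–10000 nM. PK parameters by standard non-compartmental methods.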

[3] = Oral bioavailability in cynomolgus monkey at 10 mg/kg by LC/MS/MS analysis; format: ADME, organism-based, Macaca fascicularis; settings: in vivo; procedure, shortened: as §2
Canis familiaris [4] = assay: Toxicity in dog assessed as effect on food consumption up to 500 mg/kg/day after 28 days; format: organism-based, Canis lupus familiaris; settings: in vivo, 672 h
Canis familiaris [5] = assay: AUC in beagle dog at 5 mg/kg, iv or 10 mg/kg, po by LC/MS/MS analysis; format: ADME, organism-based, Canis lupus familiaris; settings: in vivo
Procedure, shortened: (§3)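 Male beagle dogs dosed 5 mg/kg IV in 10% DMAC in saline or 10 mg/kg oral in 5% DMAC in 0.5% methylcellulose. EDTA blood taken from pre-dose to 24 h and spun to plasma. Plasma proteins precipitated with acetonitrile, then LC/MS/MS (linear 2–10000 nM, 0.1 mL plasma). Parameters derived by non-compartmental analysis.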

[6] = Clearance in beagle dog at 5 mg/kg, iv or 10 mg/kg, po by LC/MS/MS analysis; format: ADME, organism-based, Canis lupus familiaris; settings: in vivo; procedure, shortened: as §3
[7] = Half life in rat at 5 mg/kg, po by LC/MS/MS analysis; format: ADME, organism-based; settings: in vivo
Procedure, shortened: (§4)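 Male rats, 5 mg/kg IV in 10% DMAC/saline or 5 mg/kg oral in 0.5% aqueous methylcellulose. Plasma (EDTA) sampled pre-dose to 24 h. Quantified by acetonitrile precipitation and LC/MS/MS (2–10000 nM range, 0.1 mL). Non-compartmental analysis of concentration–time data.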

Cynomolgus monkey = assay: AUC in cynomolgus monkey at 4 mg/kg, iv or 10 mg/kg, po by LC/MS/MS analysis; format: ADME, organism-based, Macaca fascicularis; settings: in vivo; procedure, shortened: as §2
Mus musculus [8] = assay: Toxicity in mouse up to 2000 mg/kg/day after 28 days by clinical pathology test; format: organism-based; settings: in vivo, 672 h
Mus musculus [9] = assay: Toxicity in mouse assessed as effect on food consumption up to 2000 mg/kg/day after 28 days; format: organism-based; settings: in vivo, 672 h
Canis familiaris [10] = assay: Toxicity in dog up to 500 mg/kg/day after 28 days by histopathology test; format: organism-based, Canis lupus familiaris; settings: in vivo, 672 h
Canis familiaris [11] = assay: Toxicity in dog up to 500 mg/kg/day after 28 days by clinical pathology test; format: organism-based, Canis lupus familiaris; settings: in vivo, 672 h
[12] = Clearance in cynomolgus monkey at 4 mg/kg, iv or 10 mg/kg, po by LC/MS/MS analysis; format: ADME, organism-based, Macaca fascicularis; settings: in vivo; procedure, shortened: as §2
[13] = Volume of distribution at steady state in beagle dog at 5 mg/kg, iv or 10 mg/kg, po by LC/MS/MS analysis; format: ADME, organism-based, Canis lupus familiaris; settings: in vivo, read-out: Vdss; procedure, shortened: as §3
[14] = Volume of distribution at steady state in rat at 5 mg/kg, iv or 5 mg/kg, po by LC/MS/MS analysis; format: ADME, organism-based; settings: in vivo, read-out: Vdss; procedure, shortened: as §4
Cytochrome P450 1A2 = molecular target: T1, Cytochrome P450 1A2 (Homo sapiens, UniProt P05177); assay: Inhibition of recombinant human CYP1A2 assessed as decrease in hydroxylation of 7-benzyloxy-4-trifluoromethyl-coumarin by fluorescence assay; format: ADME; settings: recombinant enzyme; procedure, shortened: as §1
T1 sequence (P05177 whole entry): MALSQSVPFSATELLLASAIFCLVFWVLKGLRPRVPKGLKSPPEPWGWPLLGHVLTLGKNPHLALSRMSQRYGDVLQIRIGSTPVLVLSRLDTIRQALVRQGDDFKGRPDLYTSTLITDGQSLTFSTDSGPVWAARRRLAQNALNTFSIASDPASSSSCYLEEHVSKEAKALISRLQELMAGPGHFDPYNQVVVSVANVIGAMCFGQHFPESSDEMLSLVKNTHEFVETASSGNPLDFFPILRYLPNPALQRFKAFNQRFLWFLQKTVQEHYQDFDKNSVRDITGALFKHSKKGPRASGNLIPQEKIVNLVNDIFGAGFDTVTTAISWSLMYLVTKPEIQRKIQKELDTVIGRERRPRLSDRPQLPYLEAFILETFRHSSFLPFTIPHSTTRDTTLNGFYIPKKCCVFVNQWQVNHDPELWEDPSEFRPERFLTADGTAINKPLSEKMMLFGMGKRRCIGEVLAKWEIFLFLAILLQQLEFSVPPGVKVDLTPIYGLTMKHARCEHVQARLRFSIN

Rattus norvegicus = assay: AUC in rat at 5 mg/kg, iv or 5 mg/kg, po by LC/MS/MS analysis; format: ADME, organism-based; settings: in vivo; procedure, shortened: as §4
[15] = Half life in beagle dog at 5 mg/kg, iv by LC/MS/MS analysis; format: ADME, organism-based, Canis lupus familiaris; settings: in vivo; procedure, shortened: as §3
[16] = molecular target: T2, Nuclear receptor subfamily 1 group I member 2 (Homo sapiens, UniProt O75469); assay: Induction of PXR (unknown origin) expressed in human HepG2 cells after 24 hrs by dual-glo luciferase reporter gene assay; format: ADME, cell-based
T2 sequence (O75469 whole entry): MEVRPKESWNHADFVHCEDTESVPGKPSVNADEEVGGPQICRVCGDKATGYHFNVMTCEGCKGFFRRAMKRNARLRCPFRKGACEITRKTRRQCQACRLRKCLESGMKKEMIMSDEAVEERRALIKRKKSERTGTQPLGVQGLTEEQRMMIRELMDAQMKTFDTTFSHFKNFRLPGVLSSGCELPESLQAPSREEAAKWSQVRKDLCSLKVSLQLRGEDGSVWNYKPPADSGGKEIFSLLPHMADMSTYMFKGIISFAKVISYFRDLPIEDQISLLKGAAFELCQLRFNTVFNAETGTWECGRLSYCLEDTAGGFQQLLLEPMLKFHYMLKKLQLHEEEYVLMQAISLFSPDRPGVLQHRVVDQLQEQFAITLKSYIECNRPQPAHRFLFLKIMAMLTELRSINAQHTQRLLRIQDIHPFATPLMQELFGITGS
Procedure, shortened: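 HepG2 cells transfected with human or rat PXR/CYP3A4 reporter, grown 24 h in phenol-red-free MEM with 2 mM L-glutamine and 10% charcoal-stripped FBS at 37 °C, 5% CO2. Compound added at 10 µM final with 0.6% DMSO for 24 h. Dual-Glo firefly then Renilla luminescence read; firefly/Renilla ratio normalized to control-compound wells as % induction.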

Liver = assay: Intrinsic clearance in rat hepatic S9 fraction at 5 uM in presence of UDPGA/NADPH measured over 30 mins by LC/MS analysis; format: ADME, tissue-based; settings: s9, 0.5 h
Procedure, shortened: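 Rat hepatic S9 (2 mg/mL protein) with compound 5 µM, 50 mM Tris-HCl pH 7.5, 8 mM MgCl2, 2 mM NADPH, 2 mM UDPGA, 12.7 µM alamethicin, 37 °C. Reaction started with S9. Aliquots taken over 0–30 min, quenched with acetonitrile, analyzed by LC/MS.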

Cytochrome P450 3A4, sequence (P08684 whole entry): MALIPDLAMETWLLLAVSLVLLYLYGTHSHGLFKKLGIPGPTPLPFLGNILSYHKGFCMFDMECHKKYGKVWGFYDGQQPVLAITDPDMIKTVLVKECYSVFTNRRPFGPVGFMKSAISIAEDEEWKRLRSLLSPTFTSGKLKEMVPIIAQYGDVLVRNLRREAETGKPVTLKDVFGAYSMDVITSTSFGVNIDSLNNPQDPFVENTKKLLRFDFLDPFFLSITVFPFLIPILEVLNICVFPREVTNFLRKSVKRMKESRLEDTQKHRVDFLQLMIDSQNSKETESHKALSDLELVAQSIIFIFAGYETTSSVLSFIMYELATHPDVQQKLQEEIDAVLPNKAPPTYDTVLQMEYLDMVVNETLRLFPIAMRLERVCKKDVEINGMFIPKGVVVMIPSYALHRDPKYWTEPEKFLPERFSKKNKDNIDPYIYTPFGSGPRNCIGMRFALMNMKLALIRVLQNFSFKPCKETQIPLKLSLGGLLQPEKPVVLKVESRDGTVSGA

With `NS(=O)(=O)NCCNc1nonc1C(=NO)Nc1ccc(F)c(Br)c1` [EPACADOSTAT] the “inhibition (INH)” value (Cytochrome P450 3A4) was “Not Active”, the Activity (Mus musculus [1]) was “Non-Toxic” and the Vd [2] was 1.8 L/kg. For the same compound, the bioavailability [3] was 33%, the Activity (Canis familiaris [4]) was “Non-Toxic” and the AUC (Canis familiaris [5]) was 29 µM·h. It also gave a clearance [6] of 8.33 mL/min/kg, a half-life [7] of 2.2 h and an AUC (Cynomolgus monkey) of 9.3 µM·h. For the same compound, the Activity (Mus musculus [8]) was “Non-Toxic”, the Activity (Mus musculus [9]) was “Non-Toxic” and the Activity (Canis familiaris [10]) was “Non-Toxic”. For the same compound, the Activity (Canis familiaris [11]) was “Non-Toxic”, the clearance [12] was 13.3 mL/min/kg and the Vd [13] was 0.7 L/kg. For the same compound, the Vd [14] was 2 L/kg, the “inhibition (INH)” value (Cytochrome P450 1A2) was “Not Active” and the AUC (Rattus norvegicus) was 1.3 µM·h. The half-life [15] was 3.1 h, the Activity [16] was “Not Active” and the CLH (Liver) was 12 mL/min/kg.
